Data set [1] is described as follows: Displacement of [3H]-flumazenil from central-type benzodiazepine receptor in bovine cortical membrane after 90 mins by liquid-phase scintillation beta-counting method. The class given is cell membranes, Bos taurus. An outline of the steps: (§1)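 Competition binding against radiolabelled antagonist [3H]flumazenil in cortical membranes (bovine; human where listed); Ki reported as mean ± SEM of three independent determinations.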
(Displacement assays read how much labelled ligand stays bound in the presence of the test substance.)

For data set [2], the species on record is Rattus norvegicus. The data set is described as follows: Partial agonist activity at central-type benzodiazepine receptor in Sprague-Dawley rat cerebrocortical synaptoneurosomes assessed as increase in 36Cl- influx after 10 secs by liquid-phase scintillation beta-counting method.
The subject of data set [3] is Mus musculus. The experiment in a line: Neurotoxicity in mouse assessed as effect on neurological and muscular abilities at 10 mg/kg, po after 30 mins by Hole-Board test. The data set is classed as toxicity, organism-based. The conditions noted are these: in vivo, 0.5 h. An outline of the steps: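 Hole-board test 30 min after oral dosing at 10 mg kg-1 counted movements (motor activity) and head inspections (exploratory activity). Values are mean ± SEM of at least 10 mice, compared with vehicle controls.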

The species entered for data set [4] is Mus musculus. The experiment in a line: Myorelaxant effect in mouse assessed as effect on motor coordination after 30 mins by rotarad test. The data set is classed as organism-based. The following applies: in vivo, 0.5 h. The procedure, abridged:
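Rota-rod test of motor coordination in mice, with compounds given per os 30 min before testing. Values are mean ± SEM of at least 10 mice.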

The species entered for data set [5] is Bos taurus. The experiment in a line: Selectivity ratio, ratio of Ki for central-type benzodiazepine receptor in bovine cortical membrane to Ki for central-type benzodiazepine receptor in bovine cortical membrane in presence of 50 uM of GABA. The data set is classed as cell membranes.
Data set [6] relates to Mus musculus. The experiment in a line: Anxiolytic activity against mouse assessed as increase in time spent in light box at 10 mg/kg, po administered 30 mins before test by light-dark box test. The data set is classed as functional, organism-based. An outline of the steps:
(§2)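 Light-dark box in mice measured time in the light compartment. Compounds were given per os 30 min before testing, and diazepam 1 mg kg-1 subcutaneously as reference. Values are mean ± SEM of at least 10 mice, compared with vehicle-treated animals.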

Data set [7] deals with Mus musculus. The experiment in a line: Antiamnestic activity in scopolamine induced mouse amnesia model assessed as time of retention session in light box at 30 mg/kg, po administered 30 mins before test by passive avoidance test (reference value: 44.8 +/- 8.1 secs). The class given is functional. The procedure, abridged: (§3)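 Passive avoidance in mice: compounds were given per os 30 min before the test, and scopolamine 1.5 mg kg-1 i.p. immediately after the punishment. Read-out was time recorded during the retention session. Values are mean ± SEM of at least 10 mice, compared with vehicle-treated animals.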

The test system of data set [8] is Mus musculus. The data set is described as follows: Anxiolytic activity in mouse assessed as increase in time spent in light box at 1 mg/kg, sc administered 30 mins before test by light-dark box test. The class given is functional, organism-based. An outline of the steps: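 Mice, light-dark box test for anxiolytic effect; agent given subcutaneously (1 mg kg-1) 30 min before testing; time in light box recorded; mean ± SEM of at least 10 mice; significance vs vehicle-treated mice.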

Data set [9] deals with Brain. The data set is described as follows: Neuroprotective activity against oxygen-glucose deprivation and reoxygenation-induced injury in Sprague-Dawley rat brain cortical slices assessed as maximum recovery in LDH release at 5 uM treated during 90 mins of reperfusion phase measured after 90 mins by spetrophotometric method. The data set is classed as functional. The procedure, abridged:
(§4)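 Rat brain cortical slices in ACSF underwent 30 min oxygen/glucose deprivation, then 90 min reoxygenated ACSF (reperfusion). Controls were kept 120 min in ACSF. Compounds (0.1–100 µM) were added only during reperfusion, and LDH release was measured. Data are means ± SEM of at least 4 experiments, analysed by ANOVA with Dunnett post test. The effective concentration is that giving the largest reduction, and recovery is the % reversion at that concentration.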
For orientation: LDH leaks from cells whose membrane has failed.

For data set [10], the system named is Mus musculus. The data set is described as follows: Anxiolytic activity in mouse assessed as time spent in light box at 10 mg/kg, po administered 30 mins before test by light-dark box test. The data set is classed as functional. An outline of the steps: as §2
The test system of data set [11] is Mus musculus. The experiment in a line: Antiamnestic activity in scopolamine induced mouse amnesia model assessed as time spent in light box at 1 mg/kg, po administered 30 mins before test by passive avoidance test. The data set is classed as functional, organism-based. An outline of the steps: as §3
Data set [12] deals with Mus musculus. The data set is described as follows: Antiamnestic activity in mouse assessed as prevention of scopalamine-induced amnesia at 10 mg/kg, po administered 30 mins before test by passive avoidance test. The class given is functional, organism-based. The procedure, abridged:
as §3

Data set [13] relates to Mus musculus. The experiment in a line: Anxiolytic activity in mouse assessed as time spent in light box at 30 mg/kg, po administered 30 mins before test by light-dark box test. The class given is functional. An outline of the steps:
as §2

The species entered for data set [14] is Rattus norvegicus. The data set is described as follows: Antagonist activity at central-type benzodiazepine receptor in Sprague-Dawley rat cerebrocortical synaptoneurosomes assessed as decrease in 36Cl- flow after 10 secs by liquid-phase scintillation beta-counting method.
The subject of data set [15] is Mus musculus. The data set is described as follows: Anxiolytic activity in mouse assessed as increase in time spent in light box at 1 mg/kg, po administered 30 mins before test by light-dark box test. The data set is classed as functional, organism-based. The procedure, abridged: as §2
Data set [16] concerns Brain. The experiment in a line: Neuroprotective activity against oxygen-glucose deprivation and reoxygenation-induced injury in Sprague-Dawley rat brain cortical slices assessed as maximum recovery in LDH release at 50 uM treated during 90 mins of reperfusion phase measured after 90 mins by spetrophotometric method. The class given is functional. The procedure, abridged:
as §4

Data set [17] has as its system Mus musculus. The experiment in a line: Anxiolytic activity in po dosed mouse assessed as increase in time spent in light box administered 30 mins before test by light-dark box test. The data set is classed as functional, organism-based. An outline of the steps:
as §2

The test system of data set [18] is Mus musculus. The data set is described as follows: Antiamnestic activity in scopolamine induced mouse amnesia model assessed as time spent in light box at 3 mg/kg, po administered 30 mins before test by passive avoidance test (reference value: 44.8 +/- 8.1 secs). The data set is classed as functional. The procedure, abridged: as §3
In data set [19] the test system is Mus musculus. The experiment in a line: Anxiolytic activity in mouse assessed as time spent in light box at 3 mg/kg, po administered 30 mins before test by light-dark box test. The data set is classed as functional. The procedure, abridged:
as §2

The species named for data set [20] is Rattus norvegicus. The experiment in a line: Inverse agonist activity at central-type benzodiazepine receptor in Sprague-Dawley rat cerebrocortical synaptoneurosomes assessed as decrease in 36Cl- flow after 10 secs by liquid-phase scintillation beta-counting method.
The test system of data set [21] is Mus musculus. The experiment in a line: Antiamnestic activity in scopalamine-induced mouse amnesia model assessed as time spent in light box at 10 mg/kg, po administered 30 mins before test by passive avoidance test (reference value: 44.8 +/- 8.1 secs). The class given is functional. The procedure, abridged: as §3
The species entered for data set [22] is Bos taurus. The data set is described as follows: Displacement of [3H]-flumazenil from central-type benzodiazepine receptor in bovine cortical membrane at 1000 nM after 90 mins by liquid-phase scintillation beta-counting method. The data set is classed as cell membranes. An outline of the steps:
as §1

Activity calls are given as the source filed them. The calls are words filed in the database; no cut-off is given here. A value given as a limit tells only on which side of the number the result lay.

These results are taken from ChEMBL document CHEMBL3808278, “Design, Synthesis, and Biological Evaluation of Imidazo[1,5-a]quinoline as Highly Potent Ligands of Central Benzodiazepine Receptors” (J Med Chem, 2016).

As a reminder, the Ki is a measure of affinity in units of concentration, obtained from inhibition or displacement. A high value points to a looser hold on the target. As a reminder, the inhibition is the share of the control response that was lost under treatment. A higher inhibition goes with a strong effect.

In the case of `CCOC(=O)c1ncn2c1cc(C(=O)N(C)C)c1ccccc12`, in [1], the Ki worked out at 8.2 nM. The result in the data set filed under Rattus norvegicus [2] and in the data set on Mus musculus [6] was Active. Also, the Activity entry in the data set with Mus musculus [3] and in the data set listed under Mus musculus [4] was “Non-toxic” throughout. In the data set listed under Bos taurus [5], the Ratio Ki is 1.3. For the same compound, the outcome in the data set with Mus musculus [7] was inactive.
Take `CN1C(=O)CN=C(c2ccccc2)c2cc(Cl)ccc21` [DIAZEPAM]: the result in the data set with Mus musculus [8] was Active. Moreover, the Activity in the data set with Brain [9] is reported as 55.9%.
Turning to `CCCN(CCC)C(=O)c1c(CC)c2c(C(=O)OC(C)(C)C)ncn2c2ccccc12`, the Ki in data set [1] amounted to 5.6 nM. Moreover, the outcome in the data set filed under Rattus norvegicus [2], in the data set on Mus musculus [11] and with Mus musculus [12] was Active. Further, the Time with Mus musculus [10] is given as 172.5 s. The Activity result in the data set with Mus musculus [3] is reported as “Non-toxic”; in the data set listed under Mus musculus [4], “Non-toxic”; with Brain [9] it was 44.4%. Further, in the data set listed under Bos taurus [5], the Ratio Ki stood at 1.4.
In data set [1], `Cc1c(C(=O)N(C)Cc2ccccc2)c2ccccc2n2cnc(C(=O)OC(C)(C)C)c12` displayed a Ki of 2.6 nM. The Time result in the data set with Mus musculus [13] is “<=139.2 s”; in the data set on Mus musculus [7] it was “<=77.9 s”. The Antagonist activity entry in the data set listed under Rattus norvegicus [14] is “Active”. In addition, the result in the data set on Mus musculus [15], in the data set on Mus musculus [12] and in the data set with Mus musculus [6] was inactive. For the same compound, the Activity entry in the data set on Mus musculus [3] and in the data set listed under Mus musculus [4] was “Non-toxic” throughout. Besides, the Ratio Ki in the data set filed under Bos taurus [5] was 1.
In turn, `CCCN(CCC)C(=O)c1c(CC)c2c(C(=O)OCC)ncn2c2ccccc12` showed a Ki in data set [1] of 2.5 nM. For the same compound, the result in the data set listed under Rattus norvegicus [2], with Mus musculus [12] and in the data set on Mus musculus [6] was Active. Further, the Activity entry is listed as “Non-toxic” with Mus musculus [3], “Non-toxic” in the data set filed under Mus musculus [4] and 44.3% with Brain [16]. Also, the Ratio Ki in the data set filed under Bos taurus [5] was 1.5.
`CCCCN(C)C(=O)c1cc2c(C(=O)OC(C)(C)C)ncn2c2ccccc12`: the values for the Activity result in the data set on Mus musculus [17], in the data set on Mus musculus [3] and in the data set listed under Mus musculus [4] were “Dose-dependent effect”, “Non-toxic” and “Non-toxic”, respectively. This compound also returned a Ki in data set [1] of 1.8 nM. For the same compound, the Time is given as 73.5 s in the data set on Mus musculus [18], 167.2 s with Mus musculus [10] and 144.8 s with Mus musculus [19]. Besides, the Ratio Ki in the data set filed under Bos taurus [5] stood at 0.62. Moreover, the result in the data set with Mus musculus [12] and in the data set listed under Rattus norvegicus [20] was Active.
In turn, `CCCN(CCC)C(=O)c1c(C)c2c(C(=O)OCC)ncn2c2ccccc12` gave a Ki in [1] of 1.5 nM. Further, the outcome in the data set listed under Rattus norvegicus [2], in the data set with Mus musculus [12] and in the data set with Mus musculus [6] was Active. Also, the Time in the data set with Mus musculus [19] worked out at 153.4 s. Moreover, the Activity result in the data set on Mus musculus [3] is recorded as “Non-toxic”; in the data set listed under Mus musculus [4] it was “Non-toxic”; with Brain [16], 44%. The Ratio Ki in the data set filed under Bos taurus [5] came out at 1.3.
Take `CCCN(CCC)C(=O)c1cc2c(C(=O)OCC)ncn2c2ccc(F)cc12`: the affinity in [1] corresponds to a Ki of 0.44 nM. In addition, the Time with Mus musculus [10] is recorded as 181.4 s; in the data set on Mus musculus [21] it was 99.6 s. Moreover, the Activity entry in the data set with Mus musculus [3] and in the data set listed under Mus musculus [4] was “Non-toxic” each time. Besides, the result in the data set on Mus musculus [11], in the data set with Mus musculus [12] and in the data set filed under Rattus norvegicus [20] was Active. In the data set listed under Bos taurus [5], the Ratio Ki turned out to be 0.8.
`Cc1c(-c2ccccc2)c2ccccc2n2cnc(C(=O)N(C)Cc3ccccc3)c12` had a Ki in [1] greater than 1000 nM. This compound displayed an inhibition in the data set listed under Bos taurus [22] of 19%.
Turning to `CCCN(CCC)C(=O)c1c(C)c2c(C(=O)OC(C)(C)C)ncn2c2ccccc12`, in data set [1], the Ki worked out at 1 nM. For the same compound, in the data set filed under Rattus norvegicus [14], the Antagonist activity entry is “Active”. Further, the outcome in the data set on Mus musculus [15], in the data set with Mus musculus [12] and in the data set with Mus musculus [6] was Active. Further, the Activity entry with Mus musculus [3] and in the data set filed under Mus musculus [4] was “Non-toxic” in each case. Besides, the Ratio Ki in the data set filed under Bos taurus [5] is 1.1.
